PMC7709506 (ESMO Open, 2020)
pIC50: −log10 of the molar value.

How the values were obtained:
[1] = system: advanced or metastatic solid tumours; experiment: Preliminary antitumour activity; format: in vivo, human
[2] = system: cell lines with increased FGFR activity; conditions: cell lines with increased FGFR activity and known dependency on FGFR signalling; cited from earlier work
[3] = Plasma pharmacokinetics after single and multiple dosing; format: in vivo, human; conditions: for Accumulation ratio, geometric mean (CV %): AUC0–last day 15 / day 1; for Mean (SD) metabolite to parent ratio: ORM-21444 AUC0–last / ODM-203 AUC0–last
Summary of the method: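 Oral once-daily test compound. Capsule single dose on day 1 after a low-phosphate light breakfast. In tablet cohorts, one capsule dose was followed a week later by continuous daily tablets from 200 mg. Plasma sampled on day 1 and day 8 or 15 predose and 0.1–24 h post-dose, plus predose from day 8. Cmax, Tmax and AUC0–last (linear trapezoidal) were log-transformed. Accumulation = day 15/day 1 AUC; metabolite ratio = metabolite/parent AUC.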

UGT1A1 = conditions: human liver microsomes; cited from earlier work

Cn1cc(-c2ccc3c(c2)ncn3-c2cc(NS(=O)(=O)C3CC3)cc(-c3ccc(F)cc3F)c2)cn1 [ODM-203]
overall response rate ([1]; RECIST, all evaluable (7/76 patients)): 9.2%
disease control rate ([1]; all evaluable): 57.9%
median progression-free survival ([1]; non-FGFR patients): 12.4 weeks
disease control rate ([1]; non-FGFR tumours): 52.3%
overall response rate ([1]; non-FGFR tumours (3/44)): 6.8%
patients without disease progression at 16 weeks ([1]; non-FGFR tumours (16/42)): 38.1%
patients without disease progression at 16 weeks ([1]; overall (24/71)): 33.8%
median progression-free survival ([1]; patients with FGFR aberration(s)): 16.1 weeks
disease control rate ([1]; tumours with FGFR aberrations): 65.6%
overall response rate ([1]; tumours with FGFR aberrations (4/32)): 12.5%
patients without disease progression at 16 weeks ([1]; tumours with FGFR aberrations (8/29)): 27.6%
cell proliferation [2]: suppresses cell proliferation
interindividual variability of steady-state AUC (coefficient of variation) ([3]; 400 mg tablet group at day 15): 90%
Accumulation ratio, geometric mean (CV %) ([3]; tablet 200 mg (n=3)): 2.3 (23)
Accumulation ratio, geometric mean (CV %) ([3]; tablet 300 mg (n=3)): 2.3 (123)
Accumulation ratio, geometric mean (CV %) ([3]; tablet 400 mg (n=24)): 5.5 (76)
Mean (SD) metabolite to parent ratio ([3]; tablet 200 mg, Day 1 (n=3)): 0.043 (0.022)
Mean (SD) metabolite to parent ratio ([3]; tablet 200 mg, Day 15 (n=3)): 0.085 (0.043)
Mean (SD) metabolite to parent ratio ([3]; tablet 300 mg, Day 1 (n=3)): 0.061 (0.030)
Mean (SD) metabolite to parent ratio ([3]; tablet 300 mg, Day 15 (n=3)): 0.094 (0.004)
Mean (SD) metabolite to parent ratio ([3]; tablet 400 mg, Day 1 (n=25)): 0.048 (0.034)
Mean (SD) metabolite to parent ratio ([3]; tablet 400 mg, Day 15 (n=24)): 0.117 (0.031)
average Tmax in different cohorts ([3]; after a single dose): 6 to 10 h
individual Tmax range ([3]; after a single dose): 3 to 24 h
average accumulation ratios ([3]; based on AUC0–last, different cohorts): 2.3–5.5
tablet formulation compared with capsule formulation ([3]; in vivo): higher exposure and lower variability
AUC ratio (metabolite ORM-21444 to ODM-203) ([3]; steady state): less than 0.15
half-life ([3]; suggested by accumulation ratios, different cohorts): 30 to 70 h
Cmax, geometric mean (CV %) ([3]; tablet 200 mg, Day 1 (n=3)): 1539 (9) ng/mL
Median (min, max) Tmax ([3]; tablet 200 mg, Day 1 (n=3)): 8.0 (7.7 to 11.1) h
Cmax, geometric mean (CV %) ([3]; tablet 200 mg, Day 15 (n=3)): 3118 (28) ng/mL
Mean (SD) Caverage ([3]; tablet 200 mg, Day 15 (n=3)): 2560 (719) ng/mL
Median (min, max) Tmax ([3]; tablet 200 mg, Day 15 (n=3)): 8.0 (6.0 to 11.2) h
Cmax, geometric mean (CV %) ([3]; tablet 300 mg, Day 1 (n=3)): 2608 (46) ng/mL
Median (min, max) Tmax ([3]; tablet 300 mg, Day 1 (n=3)): 6.0 (4.1 to 6.1) h
Cmax, geometric mean (CV %) ([3]; tablet 300 mg, Day 15 (n=3)): 4906 (148) ng/mL
Mean (SD) Caverage ([3]; tablet 300 mg, Day 15 (n=3)): 5652 (5460) ng/mL
Median (min, max) Tmax ([3]; tablet 300 mg, Day 15 (n=3)): 6.1 (3.1 to 8.7) h
Cmax, geometric mean (CV %) ([3]; tablet 400 mg, Day 1 (n=25)): 1933 (49) ng/mL
Median (min, max) Tmax ([3]; tablet 400 mg, Day 1 (n=25)): 6.3 (3.1 to 24.7) h
Cmax, geometric mean (CV %) ([3]; tablet 400 mg, Day 15 (n=24)): 9070 (81) ng/mL
Mean (SD) Caverage ([3]; tablet 400 mg, Day 15 (n=24)): 8928 (5148) ng/mL
Median (min, max) Tmax ([3]; tablet 400 mg, Day 15 (n=24)): 6.0 (0.0 to 23.3) h
pIC50 (UGT1A1): 7.00
